Changes are numbered by the printed parent chain. Calls of active or inactive are those of the source. The rule behind the calls is not given here.
Key:
[1] = tested on: T1, Lysosomal acid glucosylceramidase (Homo sapiens), P04062 [N409S]; test: Agonist activity at glucosylceramidase N370S mutant in lymphoblast obtained from Gaucher disease patient using 4-methylumbelliferyl-beta-D-glucopyranoside as substrate preincubated at 1 uM for 3 days measured 2 hrs post substrate addition by fluorescence assay relative to untreated control; format: functional
T1 sequence (whole entry): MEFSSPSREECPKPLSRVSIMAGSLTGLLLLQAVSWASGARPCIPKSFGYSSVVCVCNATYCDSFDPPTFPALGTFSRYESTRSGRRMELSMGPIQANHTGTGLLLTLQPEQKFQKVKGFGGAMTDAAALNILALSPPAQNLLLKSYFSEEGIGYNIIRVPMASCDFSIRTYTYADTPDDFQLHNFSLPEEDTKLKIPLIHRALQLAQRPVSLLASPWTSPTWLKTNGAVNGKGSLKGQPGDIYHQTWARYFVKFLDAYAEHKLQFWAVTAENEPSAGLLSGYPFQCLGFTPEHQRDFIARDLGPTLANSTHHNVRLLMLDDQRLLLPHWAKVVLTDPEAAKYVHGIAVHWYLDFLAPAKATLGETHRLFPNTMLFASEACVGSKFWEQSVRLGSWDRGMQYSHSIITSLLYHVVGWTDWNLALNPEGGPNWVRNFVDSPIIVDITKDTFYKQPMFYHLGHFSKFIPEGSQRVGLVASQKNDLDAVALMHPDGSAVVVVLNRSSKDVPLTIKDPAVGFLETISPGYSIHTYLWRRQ
Method in brief: (§1)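 Patient-derived N370S homozygous lymphoblasts (RPMI-1640, 15% FBS, 37 °C, 5% CO2; passages 5–16) seeded at 2 × 10^5 cells/well, exposed to compound for 3 days. Cells washed in PBS and lysed in water by sonication. Homogenate incubated with 6 mM 4-MU-β-glucoside in 0.1 M citrate phosphate pH 5.2 with 0.25% taurocholate and 0.1% Triton X-100, 37 °C, 2 h. Fluorescence read at 355/460 nm; activity normalized to untreated cells; triplicate.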

[2] = Cytotoxicity against human fibroblasts at 50 uM; format: cell-based; settings: fibroblast
[3] = target: T2, Ceramide glucosyltransferase (Mus musculus) (UniProt O88693); test: Inhibition of GCS activity in mouse tissue homogenate at 50 uM
T2 sequence (whole entry): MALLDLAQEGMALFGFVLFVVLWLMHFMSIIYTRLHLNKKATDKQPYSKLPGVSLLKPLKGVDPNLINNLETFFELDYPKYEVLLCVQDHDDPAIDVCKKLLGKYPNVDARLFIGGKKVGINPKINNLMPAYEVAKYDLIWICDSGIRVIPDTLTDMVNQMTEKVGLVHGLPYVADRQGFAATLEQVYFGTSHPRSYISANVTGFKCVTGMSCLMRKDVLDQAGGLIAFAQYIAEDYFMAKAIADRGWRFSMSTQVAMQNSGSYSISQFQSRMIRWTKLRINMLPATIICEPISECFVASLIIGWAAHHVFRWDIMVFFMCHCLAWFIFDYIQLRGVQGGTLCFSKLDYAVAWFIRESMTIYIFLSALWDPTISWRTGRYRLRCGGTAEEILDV

[4] = target: T3, Alpha-galactosidase A (Homo sapiens) (UniProt P06280); test: Inhibition of lysosomal alpha-galactosidase in human fibroblast at 5 uM after 24 hrs
T3 sequence (whole entry): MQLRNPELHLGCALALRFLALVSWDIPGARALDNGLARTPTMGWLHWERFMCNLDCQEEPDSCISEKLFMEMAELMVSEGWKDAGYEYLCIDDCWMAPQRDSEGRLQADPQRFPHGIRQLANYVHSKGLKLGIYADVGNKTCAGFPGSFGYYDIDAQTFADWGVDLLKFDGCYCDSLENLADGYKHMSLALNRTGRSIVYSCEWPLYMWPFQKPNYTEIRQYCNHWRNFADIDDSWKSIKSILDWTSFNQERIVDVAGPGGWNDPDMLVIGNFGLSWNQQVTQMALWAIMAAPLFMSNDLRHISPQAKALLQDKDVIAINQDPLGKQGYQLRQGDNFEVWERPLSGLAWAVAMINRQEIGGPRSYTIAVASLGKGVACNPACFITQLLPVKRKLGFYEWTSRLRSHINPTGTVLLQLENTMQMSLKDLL

[5] = Cytotoxicity against human fibroblasts at 5 uM; format: cell-based; settings: fibroblast
[6] = target: T2, Ceramide glucosyltransferase (Mus musculus); test: Inhibition of GCS activity in mouse tissue homogenate at 250 uM
[7] = tested on: T1, Lysosomal acid glucosylceramidase (Homo sapiens), P04062 [N409S]; test: Agonist activity at glucosylceramidase N370S mutant in lymphoblast obtained from Gaucher disease patient using 4-methylumbelliferyl-beta-D-glucopyranoside as substrate preincubated at 1 nM for 3 days measured 2 hrs post substrate addition by fluorescence assay relative to untreated control; format: functional; method in brief: as §1
[8] = target: T4, Lysosomal acid glucosylceramidase (Homo sapiens) (UniProt P04062); settings: 50 uM
T4 sequence (whole entry): T1 sequence (whole entry) with S409N

[9] = tested on: T1, Lysosomal acid glucosylceramidase (Homo sapiens), P04062 [N409S]; test: Agonist activity at glucosylceramidase N370S mutant in lymphoblast obtained from gauchers patient using 4-methylumbelliferyl-beta-D-glucopyranoside as substrate preincubated at 1 to 5000 nM for 3 days measured 2 hrs post substrate addition by fluorescence assay relative to untreated control; format: functional; method in brief: as §1
[10] = Agonist activity at glucosylceramidase […] mutant in lymphoblast obtained from Gaucher disease patient using 4-methylumbelliferyl-beta-D-glucopyranoside as substrate preincubated at 100 nM for 3 days measured 2 hrs post substrate addition by fluorescence assay relative to untreated control; format: functional, Homo sapiens
Method in brief: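 Homozygous L444P GD type 2 patient-derived lymphoblasts (GM08752) in RPMI-1640 with 15% FBS, seeded at 2 × 10^5 cells/well and exposed to compound for 3 days. Cells were washed with PBS and sonicated in water. Homogenate was assayed with 6 mM 4-methylumbelliferyl-β-D-glucopyranoside in 0.1 M citrate phosphate, pH 5.2, with 0.25% taurocholate and 0.1% Triton X-100, for 2 h at 37 °C. Fluorescence read at 355/460 nm, normalized to untreated cells, triplicate.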

Compound | Activity [2] | inhibition [3] | inhibition [4] | Activity [5] | inhibition [6] [%] | inhibition [8] [%] | Activity [9] | further results
CCCCCCCCCN[C@H]1[C@H](O)[C@@H](O)[C@H](O)[C@@H](O)[C@H]1OC.Cl | – | – | – | – | – | – | – | fold change (FC) [1]: 2
CCCCCCCCCN[C@H]1[C@H](O)[C@@H](O)[C@H](O)[C@@H](O)[C@@H]1OCCCCCCCCC.Cl | Toxic | inactive | < 16% | Non-toxic | 56 | – | – | fold change (FC) [1]: 1.4; inhibition [7]: 90%
CCCCCCCCCN[C@H]1[C@H](O)[C@@H](O)[C@H](O)[C@@H](O)[C@@H]1OC.Cl | – | – | – | – | – | 23 | – | –
CCCCCCCCCN[C@H]1[C@H](O)[C@@H](O)[C@H](O)[C@@H](O)[C@@H]1O | – | – | – | – | – | 23 | inactive | –
CCCCCCCCCN(CCCCCCCCC)[C@@H]1[C@H](O)[C@H](O)[C@@H](O)[C@H](O)[C@H]1O.Cl | Toxic | inactive | < 16% | Non-toxic | 56 | – | inactive | –
CCCCCCCCCN[C@@H]1[C@H](O)[C@@H](O)[C@H](O)[C@@H](O)[C@@H]1O | – | – | – | – | – | 23 | inactive | –
CCCCCCCCCN[C@@H]1[C@H](O)[C@H](O)[C@@H](O)[C@H](O)[C@H]1O.Cl | – | – | – | – | – | – | – | fold change (FC) [10]: 1.2
CCCCCCCCCO[C@H]1[C@@H](N)[C@H](O)[C@@H](O)[C@H](O)[C@H]1O.Cl | – | – | – | – | – | – | – | fold change (FC) [10]: 1.3
CCCCCCCCCN[C@H]1[C@H](O)[C@@H](O)[C@H](O)[C@@H](O)[C@H]1OCCCCCCCCC.Cl | Toxic | inactive | inactive | Non-toxic | 56 | – | – | fold change (FC) [7]: 1.9

Source: ChEMBL document CHEMBL2163314, “Potent aminocyclitol glucocerebrosidase inhibitors are subnanomolar pharmacological chaperones for treating gaucher disease” (J Med Chem, 2012)
